We go through 5 compounds from article PMC9340768 (Journal of Medicinal Chemistry, 2022).

≈ marks a conversion by molar mass, not a printed value.

Data set [1] in a line: Pharmacokinetics in Sprague-Dawley rats. The conditions noted are these: rat, in vivo, iv, 2 mg/kg, SD rats, 2 mg/kg IV bolus; for clearance: CL (mL/min/kg); for half-life: t½ (h), terminal half-life.
A further data set has as its system CT26-Nectin-4 tumors. Description: CT26-Nectin-4 syngeneic tumor model. In kind it is in vivo, Balb/c mice. The conditions noted are these: 1 and 5 mg/kg QD IP.
For data set [2], the system named is human PBMCs cocultured with HT1376. Description: PBMC/HT1376 coculture cytokine secretion assay. It is filed as cell-based. The following applies: anti-CD3 stimulated PBMCs with HT1376. Summed up: (§1)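 Frozen healthy-donor human PBMCs were thawed, washed in PBS with benzonase and resuspended in RPMI with 10% heat-inactivated FBS, HEPES and glutamine. PBMCs (1 × 10^6/mL) were plated with tumor cells (1 × 10^5/mL) at 10:1, stimulated with soluble anti-CD3 OKT3 (100 ng/mL), and given diluted test compound. Incubation was 2 days at 37 °C, 5% CO2. Supernatant IFNγ and IL-2 were measured by Luminex; four-parameter fit, n = 3.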

In a further data set the test system is MC38-Nectin-4 tumors. Description: CIVO intratumoral microdosing pharmacodynamics. It is filed as in vivo, huCD137 C57Bl/6 mice. The conditions noted are these: 1.85 μM microdose, 24 h, IHC; compared to vehicle or MMAE injection sites. Summed up:
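C57BL/6J-hCD137 mice bearing subcutaneous MC38-Nectin-4 tumors (around 860 mm3; three mice) were anesthetized and microdosed transcutaneously with the CIVO device. Each 2 μL injection held vehicle (25 mM histidine, 10% sucrose pH 7), 120 μM MMAE or 1.85 μM test compound, plus fluorescent tracking microspheres. Tumors were taken 24 h later, formalin-fixed, paraffin-embedded and stained by fluorescent IHC for CD8, GzB and DAPI. CD8+/GzB+ cells were normalized to total CD8+ cells; one-way ANOVA with Dunnett's post-test.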

Data set [3] has as its system human PBMCs cocultured with MC38-Nectin-4. Briefly: PBMC/MC38-Nectin-4 coculture cytokine secretion assay. In kind it is cell-based. The conditions noted are these: anti-CD3 stimulated; IFNγ after 48 h. Summed up:
as §1

Another data set concerns the target human CD137 (Homo sapiens, UniProt Q07011). Description: SPR binding to human CD137. In general terms: In SPR one partner is held on a chip, and binding of the other changes the refractive index at the surface.
The nature of a further data set: Thermodynamic solubility. It is filed as physicochemical. The following applies: pH 7.4.

In general, clearance refers to the volume of plasma or blood freed of the substance per unit of time. A word on the half-life: it is the time needed for the level to fall by half in the phase considered. High values mean slow decline, low ones rapid decline. By Kd is commonly meant the concentration at which binding is half-saturated. Higher therefore signals a looser complex. One may read the thermodynamic solubility as the concentration in solution at equilibrium with solid.

With `CCCC[C@@H]1NC(=O)[C@H](Cc2ccc(O)cc2)NC(=O)[C@@H]2CCCN2C(=O)[C@H](CC(=O)O)NC(=O)[C@H](C)NC(=O)[C@H](Cc2ccccc2)NC(=O)[C@@H]2CSCCC(=O)N3CN(CN(C3)C(=O)CCSC[C@@H](C(=O)N[C@@H](C)C(N)=O)NC1=O)C(=O)CCSC[C@H](NC(C)=O)C(=O)N[C@@H](CC(C)(C)C)C(=O)N1CCC[C@H]1C(=O)N[C@@H](CCC(=O)O)C(=O)N[C@H](CCCCNC(=O)CCc1cn(CCOCCOCCOCCOCCOCCC(=O)N[C@H]3CSCCC(=O)N4CN5CN(C4)C(=O)CCSC[C@H](NC(=O)[C@@H](CC(=O)O)NC(=O)[C@H](Cc4cccc6ccccc46)NC(=O)[C@@H]4CCCN4C3=O)C(=O)N[C@@H](CCSC)C(=O)N[C@@H](CCCCNC(=N)N)C(=O)N[C@@H](CC(=O)O)C(=O)N[C@@H](Cc3c[nH]c4ccccc34)C(=O)N[C@@H](CO)C(=O)N[C@@H]([C@@H](C)O)C(=O)N3CCC[C@H]3C(=O)N3C[C@H](O)C[C@H]3C(=O)N[C@@H](Cc3c[nH]c4ccccc34)C(=O)N[C@H](C(N)=O)CSCCC5=O)nn1)C(=O)N1CCC[C@H]1C(=O)N[C@@H](Cc1ccc(O)cc1)C(=O)N2` [BCY10572], the clearance in data set [1] came to 18 mL/min/kg. The antitumor activity result in the data set on CT26-Nectin-4 tumors (huCD137-Balb/c mice) is recorded as “Potent antitumor activity”; in the data set with CT26-Nectin-4 tumors (wt Balb/c mice), “no BCY10572 antitumor activity”. The “secretion of proinflammatory cytokines IFNγ and IL-2” value (“secretion” below) in data set [2] is on record as “dose-dependent increase”.
Turning to `CCCC[C@@H]1NC(=O)[C@H](Cc2ccc(O)cc2)NC(=O)[C@@H]2CCCN2C(=O)[C@H](CC(=O)O)NC(=O)[C@H](C)NC(=O)[C@H](Cc2ccccc2)NC(=O)[C@@H]2CSCCC(=O)N3CN(CN(C3)C(=O)CCSC[C@@H](C(=O)N[C@@H](C)C(N)=O)NC1=O)C(=O)CCSC[C@H](NC(=O)[C@H](C)NC(C)=O)C(=O)N[C@@H]([C@@H](C)CC)C(=O)N[C@@H](CCC(=O)O)C(=O)N[C@@H](CCC(=O)O)C(=O)N[C@H](CCCCNC(=O)CCc1cn(CCOCCOCCOCCN(CCOCCOCCOCCC(=O)N[C@H]3CSCCC(=O)N4CN5CN(C4)C(=O)CCSC[C@H](NC(=O)[C@@H](CC(=O)O)NC(=O)[C@H](Cc4cccc6ccccc46)NC(=O)[C@@H]4CCCN4C3=O)C(=O)N[C@@H](CCSC)C(=O)N[C@@H](CCCCNC(=N)N)C(=O)N[C@@H](CC(=O)O)C(=O)N[C@@H](Cc3c[nH]c4ccccc34)C(=O)N[C@@H](CO)C(=O)N[C@@H]([C@@H](C)O)C(=O)N3CCC[C@H]3C(=O)N3C[C@H](O)C[C@H]3C(=O)N[C@@H](Cc3c[nH]c4ccccc34)C(=O)N[C@H](C(N)=O)CSCCC5=O)CCOCCOCCOCCn3cc(CCC(=O)NCCCC[C@H]4NC(=O)[C@H](CCC(=O)O)NC(=O)[C@H](CCC(=O)O)NC(=O)[C@H]([C@@H](C)CC)NC(=O)[C@@H](NC(=O)[C@H](C)NC(C)=O)CSCCC(=O)N5CN6CN(C5)C(=O)CCSC[C@H](NC(=O)[C@H](Cc5ccc(O)cc5)NC(=O)[C@H](CCC(N)=O)NC4=O)C(=O)N[C@@H](Cc4ccccc4)C(=O)N[C@@H](C)C(=O)N[C@@H](CC(=O)O)C(=O)N4CCC[C@H]4C(=O)N[C@@H](Cc4ccc(O)cc4)C(=O)N[C@@H](CCCC)C(=O)N[C@H](C(=O)N[C@@H](C)C(N)=O)CSCCC6=O)nn3)nn1)C(=O)N[C@@H](CCC(N)=O)C(=O)N[C@@H](Cc1ccc(O)cc1)C(=O)N2` [BCY11864], the “proportion of CD8+/GzB+ double positive cells of total CD8+ cells” value with MC38-Nectin-4 tumors was “increase”. In data set [3], the “functional activity in PBMCs cocultured with MC38-Nectin-4” value is on record as “functionally active”. This compound also gave a half-life in data set [1] of 0.95 h. Also, in data set [2], the “secretion” value is “dose-dependent increase”.
Compound `CCCC[C@@H]1NC(=O)[C@H](Cc2ccc(O)cc2)NC(=O)[C@@H]2CCCN2C(=O)[C@H](CC(N)=O)NC(=O)[C@H](C)NC(=O)[C@H](Cc2ccccc2)NC(=O)[C@@H]2CSCCC(=O)N3CN(CN(C3)C(=O)CCSC[C@H](NC(C)=O)C(=O)N[C@@H](CC(C)(C)C)C(=O)N3CCC[C@H]3C(=O)N[C@@H](CCC(=O)O)C(=O)N[C@H](CCCCNC(=O)CCc3cn(CCOCCOCCOCCN(CCOCCOCCOCCC(=O)N[C@H]4CSCCC(=O)N5CN6CN(C5)C(=O)CCSC[C@H](NC(=O)[C@@H](CC(=O)O)NC(=O)[C@H](Cc5cccc7ccccc57)NC(=O)[C@@H]5CCCN5C4=O)C(=O)N[C@@H](CCSC)C(=O)N[C@@H](CCCCNC(=N)N)C(=O)N[C@@H](CC(=O)O)C(=O)N[C@@H](Cc4c[nH]c5ccccc45)C(=O)N[C@@H](CO)C(=O)N[C@@H]([C@@H](C)O)C(=O)N4CCC[C@H]4C(=O)N4C[C@H](O)C[C@H]4C(=O)N[C@@H](Cc4c[nH]c5ccccc45)C(=O)N[C@H](C(N)=O)CSCCC6=O)CCOCCOCCOCCn4cc(CCC(=O)NCCCC[C@H]5NC(=O)[C@H](CCC(=O)O)NC(=O)[C@@H]6CCCN6C(=O)[C@H](CC(C)(C)C)NC(=O)[C@@H](NC(C)=O)CSCCC(=O)N6CN7CN(C6)C(=O)CCSC[C@H](NC(=O)[C@H](Cc6ccc(O)cc6)NC(=O)[C@@H]6CCCN6C5=O)C(=O)N[C@@H](Cc5ccccc5)C(=O)N[C@@H](C)C(=O)N[C@@H](CC(N)=O)C(=O)N5CCC[C@H]5C(=O)N[C@@H](Cc5ccc(O)cc5)C(=O)N[C@@H](CCCC)C(=O)N[C@H](C(N)=O)CSCCC7=O)nn4)nn3)C(=O)N3CCC[C@H]3C(=O)N[C@@H](Cc3ccc(O)cc3)C(=O)N2)C(=O)CCSC[C@@H](C(N)=O)NC1=O` [BCY12486] yielded a Kd at human CD137 of around 8 nM.
At human CD137, `CCCC[C@@H]1NC(=O)[C@H](Cc2ccc(O)cc2)NC(=O)[C@@H]2CCCN2C(=O)[C@H](CCC(=O)O)NC(=O)[C@H](C)NC(=O)[C@H](Cc2ccccc2)NC(=O)[C@@H]2CSCCC(=O)N3CN(CN(C3)C(=O)CCSC[C@H](NC(C)=O)C(=O)N[C@@H](CC(C)(C)C)C(=O)N3CCC[C@H]3C(=O)N[C@@H](CCC(=O)O)C(=O)N[C@H](CCCCNC(=O)CCc3cn(CCOCCOCCOCCN(CCOCCOCCOCCC(=O)N[C@H]4CSCCC(=O)N5CN6CN(C5)C(=O)CCSC[C@H](NC(=O)[C@@H](CC(=O)O)NC(=O)[C@H](Cc5cccc7ccccc57)NC(=O)[C@@H]5CCCN5C4=O)C(=O)N[C@@H](CCSC)C(=O)N[C@@H](CCCCNC(=N)N)C(=O)N[C@@H](CC(=O)O)C(=O)N[C@@H](Cc4c[nH]c5ccccc45)C(=O)N[C@@H](CO)C(=O)N[C@@H]([C@@H](C)O)C(=O)N4CCC[C@H]4C(=O)N4C[C@H](O)C[C@H]4C(=O)N[C@@H](Cc4c[nH]c5ccccc45)C(=O)N[C@H](C(N)=O)CSCCC6=O)CCOCCOCCOCCn4cc(CCC(=O)NCCCC[C@H]5NC(=O)[C@H](CCC(=O)O)NC(=O)[C@@H]6CCCN6C(=O)[C@H](CC(C)(C)C)NC(=O)[C@@H](NC(C)=O)CSCCC(=O)N6CN7CN(C6)C(=O)CCSC[C@H](NC(=O)[C@H](Cc6ccc(O)cc6)NC(=O)[C@@H]6CCCN6C5=O)C(=O)N[C@@H](Cc5ccccc5)C(=O)N[C@@H](C)C(=O)N[C@@H](CCC(=O)O)C(=O)N5CCC[C@H]5C(=O)N[C@@H](Cc5ccc(O)cc5)C(=O)N[C@@H](CCCC)C(=O)N[C@H](C(N)=O)CSCCC7=O)nn4)nn3)C(=O)N3CCC[C@H]3C(=O)N[C@@H](Cc3ccc(O)cc3)C(=O)N2)C(=O)CCSC[C@@H](C(N)=O)NC1=O` [BCY12487] gave a Kd of around 8 nM.
On to `CCCC[C@@H]1NC(=O)[C@H](Cc2ccc(O)cc2)NC(=O)[C@@H]2CCCN2C(=O)[C@H](CC(=O)O)NC(=O)[C@H](C)NC(=O)[C@H](Cc2ccccc2)NC(=O)[C@@H]2CSCCC(=O)N3CN(CN(C3)C(=O)CCSC[C@@H](C(N)=O)NC1=O)C(=O)CCSCCC(=O)N[C@@H](CC(C)(C)C)C(=O)N1CCC[C@H]1C(=O)N[C@@H](CCC(=O)O)C(=O)N[C@H](CCCCNC(=O)CCc1cn(CCOCCOCCOCCN(CCOCCOCCOCCC(=O)N[C@H]3CSCCC(=O)N4CN5CN(C4)C(=O)CCSC[C@H](NC(=O)[C@@H](CC(=O)O)NC(=O)[C@H](Cc4cccc6ccccc46)NC(=O)[C@@H]4CCCN4C3=O)C(=O)N[C@@H](CCSC)C(=O)N[C@@H](CCCCNC(=N)N)C(=O)N[C@@H](CC(=O)O)C(=O)N[C@@H](Cc3c[nH]c4ccccc34)C(=O)N[C@@H](CO)C(=O)N[C@@H]([C@@H](C)O)C(=O)N3CCC[C@H]3C(=O)N3C[C@H](O)C[C@H]3C(=O)N[C@@H](Cc3c[nH]c4ccccc34)C(=O)N[C@H](C(N)=O)CSCCC5=O)CCOCCOCCOCCn3cc(CCC(=O)NCCCC[C@H]4NC(=O)[C@H](CCC(=O)O)NC(=O)[C@@H]5CCCN5C(=O)[C@H](CC(C)(C)C)NC(=O)CCSCCC(=O)N5CN6CN(C5)C(=O)CCSC[C@H](NC(=O)[C@H](Cc5ccc(O)cc5)NC(=O)[C@@H]5CCCN5C4=O)C(=O)N[C@@H](Cc4ccccc4)C(=O)N[C@@H](C)C(=O)N[C@@H](CC(=O)O)C(=O)N4CCC[C@H]4C(=O)N[C@@H](Cc4ccc(O)cc4)C(=O)N[C@@H](CCCC)C(=O)N[C@H](C(N)=O)CSCCC6=O)nn3)nn1)C(=O)N1CCC[C@H]1C(=O)N[C@@H](Cc1ccc(O)cc1)C(=O)N2` [BCY12587], for which, in data set [1], the clearance came to 4.5 mL/min/kg and the half-life was 17 h. The solubility (thermodynamic) in the data set “Thermodynamic solubility” came out at 3100 µg/mL (≈ 446 µM). Further, in data set [2], the “secretion” value is listed as “dose-dependent increase”.
